Several values for one entry are separate records, joined by “and”; a condition that tells them apart may be missing. Identical values can stand only once. Entries after “also recorded” stand apart in the source; their conditions may differ.
Legend:
[1] = system: Dd2 drug-resistant strain of P. falciparum; assay: Antimalarial bioassay: 72 h in vitro parasite growth assay, SYBR Green I; assay type: cell-based, Plasmodium falciparum; conditions: for Antiplasmodial activity (in words): Dd2 drug-resistant strain of P. falciparum; for Concentration at which compound was inactive in antimalarial assay: Dd2 strain, inactive at this (highest tested) dose
Procedure, shortened: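 Ring-stage Dd2 cultures (1% hematocrit, 1% parasitaemia) were grown for 72 h with increasing test compound concentrations at 37 °C in a humidified chamber under low oxygen (5.06% CO2, 4.99% O2, 89.95% N2). Viability was measured by SYBR Green I DNA quantitation. IC50 came from nonlinear regression as the mean of three independent determinations in duplicate, ± S.E.M. Artemisinin served as positive control.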

[2] = system: HEK293 (Human Embryonic Kidney) cells; assay: In vitro cytotoxicity against HEK293 cells; assay type: cell-based; conditions: 24 h
[3] = system: 3D7 strain of P. falciparum; conditions: chloroquine-sensitive strain; cited from earlier work

SMILES | Antiplasmodial activity (in words) [1] | Concentration at which compound was inactive in antimalarial assay [1] | Concentration up to which no inhibition/toxicity to HEK cells was detected [2] [µM] | Antiplasmodial activity (in words) ([1]; listed as Betulinic acid (3)) | Inhibition of 3D7 strain of P. falciparum (in words) [3]
C[C@H]1[C@H](C)CC[C@]2(C(=O)O)CC[C@]3(C)C(=CC[C@@H]4[C@@]5(C)CC[C@H](O)C(C)(C)[C@@H]5CC[C@]43C)[C@H]12 [Compound 5, ursolic acid] | inactive | 40 µM |  |  | 
CCCCCC(=O)c1c(O)cc(O)cc1O [Compound 6, 1-(2,4,6-trihydroxyphenyl)-1-hexanone] | inactive | 90 µM and 80 µM |  |  | 
CC(C)=CCCC1=CCC2(C(=O)C(C)(C)C(=O)C(C)(C)C2=O)C(CC(C)C)C1 (racemic) [Compound 2, (±)-2,2,4,4-tetramethyl-11-isobutyl-9-(4-methyl-3-penten-1-yl)-spiro[5.5]undec-8-ene-1,3,5-trione] | moderate antiplasmodial activity |  | 100 |  | 
C=C(C)[C@@H]1CC[C@]2(C(=O)O)CC[C@]3(C)[C@H](CC[C@@H]4[C@@]5(C)CC[C@H](O)C(C)(C)[C@@H]5CC[C@]43C)[C@@H]12 [Compound 3, betulinic acid] |  |  |  | moderate inhibitory effect | inhibit
CCCCCC(=O)c1c(O)cc(O)c2c1OC1=C(C(=O)C(C)(C)C(=O)C1(C)C)C2CC(C)C (racemic) [Compound 1, (±)-4,9-dihydro-6,8-dihydroxy-2,2,4,4-tetramethyl-5-hexanoyl-9-isobutyl-1H-xanthene-1,3(2H)-dione] | strong antiplasmodial activity; also recorded: strong antimalarial activity |  | 3.125 |  | 
